In BindingDB's records for doi:10.1016/j.ejmech.2020.112417 (University of Houston, 2020):

Molecular target: Nucleotide-binding oligomerization domain-containing protein 2 (Homo sapiens, UniProt Q9HC29)
Experiment: Inhibition of human NOD2 expressed in HEK293 cells coexpressing NFkappaB-SEAP reporter measured after 7 to 9 hrs by HEKBIue reporter assay
Procedure, shortened: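 IC50 values reported as the mean of two or three determinations ± standard deviation.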

Nucleotide-binding oligomerization domain-containing protein 2, sequence (Q9HC29 whole entry, the tested form may be a part): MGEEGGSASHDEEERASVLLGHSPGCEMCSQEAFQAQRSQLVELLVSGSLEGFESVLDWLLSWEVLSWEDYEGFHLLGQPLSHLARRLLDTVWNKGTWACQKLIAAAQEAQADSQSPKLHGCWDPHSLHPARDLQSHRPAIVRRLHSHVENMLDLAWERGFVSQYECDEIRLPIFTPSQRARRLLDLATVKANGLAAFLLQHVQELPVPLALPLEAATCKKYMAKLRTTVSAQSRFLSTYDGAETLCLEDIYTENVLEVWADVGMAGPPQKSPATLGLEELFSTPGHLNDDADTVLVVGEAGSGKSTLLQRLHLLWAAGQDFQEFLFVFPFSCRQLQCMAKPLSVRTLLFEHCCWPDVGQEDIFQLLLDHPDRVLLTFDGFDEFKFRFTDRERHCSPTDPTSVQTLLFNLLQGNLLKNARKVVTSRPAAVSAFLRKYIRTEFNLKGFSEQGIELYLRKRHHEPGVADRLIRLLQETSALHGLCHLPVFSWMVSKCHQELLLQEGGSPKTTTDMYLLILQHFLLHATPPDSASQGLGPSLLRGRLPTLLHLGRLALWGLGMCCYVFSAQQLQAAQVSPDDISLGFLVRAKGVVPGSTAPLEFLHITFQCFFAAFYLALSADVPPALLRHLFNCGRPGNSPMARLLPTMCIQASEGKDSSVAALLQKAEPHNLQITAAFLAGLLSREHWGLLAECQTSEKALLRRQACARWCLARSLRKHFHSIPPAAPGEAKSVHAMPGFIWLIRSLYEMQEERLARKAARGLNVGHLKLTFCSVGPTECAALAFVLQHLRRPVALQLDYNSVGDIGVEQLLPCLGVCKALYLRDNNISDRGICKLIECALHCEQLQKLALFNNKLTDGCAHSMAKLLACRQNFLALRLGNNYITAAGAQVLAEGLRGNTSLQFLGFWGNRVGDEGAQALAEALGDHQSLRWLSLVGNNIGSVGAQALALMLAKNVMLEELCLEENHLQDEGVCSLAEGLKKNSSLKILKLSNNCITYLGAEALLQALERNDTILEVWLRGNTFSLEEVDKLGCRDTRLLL

Row | IC50 | Structure (SMILES)
1 | 3700 nM | COc1cc(NS(C)(=O)=O)cc(-c2cc(-c3ccc(N4CCNCC4)cc3)cnc2C)c1
2 | 5240 nM | CCS(=O)(=O)Nc1cc(OC)cc(-c2cc(-c3ccc(N4CCNCC4)cc3)cnc2C)c1
3 | 2670 nM | CCCS(=O)(=O)Nc1cc(OC)cc(-c2cc(-c3ccc(N4CCNCC4)cc3)cnc2C)c1
4 | 523 nM | COc1cc(NS(=O)(=O)C(C)C)cc(-c2cc(-c3ccc(N4CCNCC4)cc3)cnc2C)c1
5 | 390 nM | COc1cc(NS(C)(=O)=O)cc(-c2cc(-c3ccc(N4CCNCC4)cc3)cnc2N)c1
6 | 243 nM | CCCS(=O)(=O)Nc1cc(OC)cc(-c2cc(-c3ccc(N4CCNCC4)cc3)cnc2N)c1
7 | 121 nM | COc1cc(NS(=O)(=O)C(C)C)cc(-c2cc(-c3ccc(N4CCNCC4)cc3)cnc2N)c1
8 | 53 nM | COc1cc(NS(=O)(=O)c2ccccc2)cc(-c2cc(-c3ccc(N4CCNCC4)cc3)cnc2N)c1
9 | 46 nM | CCOc1cc(NS(=O)(=O)C(C)C)cc(-c2cc(-c3ccc(N4CCNCC4)cc3)cnc2N)c1
10 | 323 nM | CC(C)Oc1cc(NS(=O)(=O)C(C)C)cc(-c2cc(-c3ccc(N4CCNCC4)cc3)cnc2N)c1
11 | 420 nM | CCCS(=O)(=O)Nc1cc(-c2cc(-c3ccc(N4CCNCC4)cc3)cnc2N)ccc1OC
12 | > 5000 nM | CCCS(=O)(=O)Nc1cc(-c2cc(-c3ccc(N4CCNCC4)cc3)cnc2N)ccc1O
13 | 1060 nM | CCCS(=O)(=O)Nc1cc(-c2cc(-c3ccc(N4CCNCC4)cc3)cnc2N)ccc1C
14 | 1 nM | CCCS(=O)(=O)Nc1cc(-c2cc(-c3ccc(N4CCNCC4)cc3)cnc2N)cc(OC)c1OC
15 | 2460 nM | CCCS(=O)(=O)Nc1cc(-c2cc(-c3ccc(N4CCNCC4)cc3)cnc2N)cc2c1OCCO2
16 | 129 nM | CCCS(=O)(=O)Nc1cc(-c2cc(-c3ccc(N4CCNCC4)cc3)cnc2N)cc(C)c1OC
17 | 26 nM | CCCS(=O)(=O)Nc1cc(-c2cc(-c3ccc(N4CCNCC4)cc3)cnc2N)cc(F)c1OC
18 | 46 nM | CCCS(=O)(=O)Nc1cc(-c2cc(-c3ccc(N4CCNCC4)cc3)cnc2N)cc(Cl)c1OC
19 | 595 nM | COc1cc(-c2cc(-c3ccc(N4CCNCC4)cc3)cnc2N)cc(F)c1OC
20 | 1290 nM | CCCS(=O)(=O)NCc1cc(-c2cc(-c3ccc(N4CCNCC4)cc3)cnc2N)ccc1OC
21 | 2430 nM | CCCS(=O)(=O)N1CCc2ccc(-c3cc(-c4ccc(N5CCNCC5)cc4)cnc3N)cc21
22 | 1010 nM | CCCS(=O)(=O)N1CCOc2ccc(-c3cc(-c4ccc(N5CCNCC5)cc4)cnc3N)cc21
23 | 352 nM | CCCS(=O)(=O)Nc1cc(-c2cncc(-c3ccc(N4CCNCC4)cc3)c2)cc(F)c1OC
24 | 2560 nM | CCCS(=O)(=O)Nc1cc(-c2cc(-c3ccc(N4CCNCC4)cc3)cnc2C)cc(F)c1OC
25 | 2660 nM | CCCS(=O)(=O)Nc1cc(-c2cc(-c3cccc(S(C)(=O)=O)c3)cnc2N)ccc1OC
26 | 16 nM | CCCS(=O)(=O)Nc1cc(-c2cc(-c3cccc(N4CCNCC4)c3)cnc2N)cc(F)c1OC
27 | 3350 nM | CCCS(=O)(=O)Nc1cc(-c2cc(-c3ccc(N4CCNCC4)cc3)cnc2N)cc(OC)c1C
28 | 2940 nM | CCCS(=O)(=O)Nc1ccc(-c2cc(-c3ccc(N4CCNCC4)cc3)cnc2C)cc1OC
